Laboratory results published in ChEMBL document CHEMBL1287802, “Convergent synthesis of fluorescence-labeled probes of Annonaceous acetogenins and visualization of their cell distribution” (Bioorg Med Chem, 2010).

What was measured:
Format in all cases: functional
[1] = Growth inhibition of human HBC4 cells after 48 hrs by sulforhodamine B assay; details: HBC4, 48 h
In short: (§1)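 Tested in the JFCR39 panel of 39 human cancer cell lines. Cells were exposed to compound for 48 h, and growth was measured as the change in total cellular protein by sulforhodamine B colorimetry. GI50 (molar concentration for 50% growth inhibition) was calculated by a previously reported method. Fingerprints were plotted as log differences of each line's GI50 from the panel mean.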

[2] = Growth inhibition of human BSY1 cells after 48 hrs by sulforhodamine B assay; details: BSY-1, 48 h; in short: as §1
[3] = Growth inhibition of human HBC5 cells after 48 hrs by sulforhodamine B assay; details: HBC5, 48 h; in short: as §1
MCF7 = assay: Growth inhibition of human MCF7 cells after 48 hrs by sulforhodamine B assay; details: MCF7, 48 h; in short: as §1
[4] = Growth inhibition of human MDA-MB-23 cells after 48 hrs by sulforhodamine B assay; details: MDA-MB-23, 48 h, read-out: pGI50 (converted); in short: as §1
U-251 = assay: Growth inhibition of human U251 cells after 48 hrs by sulforhodamine B assay; details: U-251, 48 h; in short: as §1
SF-268 = assay: Growth inhibition of human SF268 cells after 48 hrs by sulforhodamine B assay; details: SF-268, 48 h; in short: as §1
SF-295 = assay: Growth inhibition of human SF295 cells after 48 hrs by sulforhodamine B assay; details: SF-295, 48 h; in short: as §1
SF-539 = assay: Growth inhibition of human SF539 cells after 48 hrs by sulforhodamine B assay; details: SF-539, 48 h; in short: as §1
SNB-75 = assay: Growth inhibition of human SNB75 cells after 48 hrs by sulforhodamine B assay; details: SNB-75, 48 h; in short: as §1
SNB-78 = assay: Growth inhibition of human SNB78 cells after 48 hrs by sulforhodamine B assay; details: SNB-78, 48 h; in short: as §1
HCC 2998 = assay: Growth inhibition of human HCC2998 cells after 48 hrs by sulforhodamine B assay; details: HCC 2998, 48 h, read-out: pGI50 (converted); in short: as §1
KM12 = assay: Growth inhibition of human KM12 cells after 48 hrs by sulforhodamine B assay; details: KM12, 48 h; in short: as §1
HT-29 = assay: Growth inhibition of human HT-29 cells after 48 hrs by sulforhodamine B assay; details: HT-29, 48 h; in short: as §1
NCI-H23 = assay: Growth inhibition of human NCI-H23 cells after 48 hrs by sulforhodamine B assay; details: NCI-H23, 48 h; in short: as §1
NCI-H226 = assay: Growth inhibition of human NCI-H226 cells after 48 hrs by sulforhodamine B assay; details: NCI-H226, 48 h; in short: as §1
NCI-H522 = assay: Growth inhibition of human NCI-H522 cells after 48 hrs by sulforhodamine B assay; details: NCI-H522, 48 h; in short: as §1
NCI-H460 = assay: Growth inhibition of human NCI-H460 cells after 48 hrs by sulforhodamine B assay; details: NCI-H460, 48 h; in short: as §1
A549 = assay: Growth inhibition of human A549 cells after 48 hrs by sulforhodamine B assay; details: A549, 48 h; in short: as §1
DMS-273 = assay: Growth inhibition of human DMS273 cells after 48 hrs by sulforhodamine B assay; details: DMS-273, 48 h; in short: as §1
DMS-114 = assay: Growth inhibition of human DMS114 cells after 48 hrs by sulforhodamine B assay; details: DMS-114, 48 h; in short: as §1
LOX IMVI = assay: Growth inhibition of human LOXIMVI cells after 48 hrs by sulforhodamine B assay; in short: as §1
OVCAR-3 = assay: Growth inhibition of human OVCAR-3 cells after 48 hrs by sulforhodamine B assay; details: OVCAR-3, 48 h; in short: as §1
OVCAR-4 = assay: Growth inhibition of human OVCAR4 cells after 48 hrs by sulforhodamine B assay; details: OVCAR-4, 48 h; in short: as §1
OVCAR-5 = assay: Growth inhibition of human OVCAR5 cells after 48 hrs by sulforhodamine B assay; details: OVCAR-5, 48 h; in short: as §1
OVCAR-8 = assay: Growth inhibition of human OVCAR8 cells after 48 hrs by sulforhodamine B assay; details: OVCAR-8, 48 h; in short: as §1
SK-OV-3 = assay: Growth inhibition of human SKOV3 cells after 48 hrs by sulforhodamine B assay; details: SK-OV-3, 48 h; in short: as §1
[5] = Growth inhibition of human RXF631L cells after 48 hrs by sulforhodamine B assay; details: RXF 631, 48 h; in short: as §1
ACHN = assay: Growth inhibition of human ACHN cells after 48 hrs by sulforhodamine B assay; in short: as §1
St-4 = assay: Growth inhibition of human St-4 cells after 48 hrs by sulforhodamine B assay; details: St-4, 48 h; in short: as §1
[6] = Growth inhibition of human MKN1 cells after 48 hrs by sulforhodamine B assay; details: MKN-1, 48 h; in short: as §1
MKN-7 = assay: Growth inhibition of human MKN7 cells after 48 hrs by sulforhodamine B assay; details: MKN-7, 48 h; in short: as §1
MKN-28 = assay: Growth inhibition of human MKN28 cells after 48 hrs by sulforhodamine B assay; details: MKN-28, 48 h; in short: as §1
MKN-45 = assay: Growth inhibition of human MKN45 cells after 48 hrs by sulforhodamine B assay; details: MKN-45, 48 h; in short: as §1
MKN-74 = assay: Growth inhibition of human MKN74 cells after 48 hrs by sulforhodamine B assay; details: MKN-74, 48 h; in short: as §1
DU-145 = assay: Growth inhibition of human DU145 cells after 48 hrs by sulforhodamine B assay; details: DU-145, 48 h, read-out: pGI50 (converted); in short: as §1
PC-3 = assay: Growth inhibition of human PC3 cells after 48 hrs by sulforhodamine B assay; details: PC-3, 48 h; in short: as §1
HCT-15 = assay: Growth inhibition of human HCT15 cells after 48 hrs by sulforhodamine B assay; details: HCT-15, 48 h; in short: as §1
HCT-116 = assay: Growth inhibition of human HCT116 cells after 48 hrs by sulforhodamine B assay; details: HCT-116, 48 h; in short: as §1

Which results are given for `C[C@H]1C=C(CCCCCCCCCCCC[C@@H](O)[C@H]2CC[C@H]([C@H](O)CCCCCCCCCNc3ccc([N+](=O)[O-])c4nonc34)O2)C(=O)O1`?
GI50 [1]: 64.6 µM; GI50 [2]: 33.1 µM; GI50 [3]: 21.9 µM; GI50 (MCF7): 16.2 µM; GI50 [4]: > 100 µM; GI50 (U-251): 75.9 µM; GI50 (SF-268): 89.1 µM; GI50 (SF-295): 7.24 µM; GI50 (SF-539): 33.9 µM; GI50 (SNB-75): 51.3 µM; GI50 (SNB-78): 97.7 µM; GI50 (HCC 2998): > 100 µM; GI50 (KM12): 36.3 µM; GI50 (HT-29): 69.2 µM; GI50 (NCI-H23): 18.6 µM; GI50 (NCI-H226): 22.9 µM; GI50 (NCI-H522): 8.13 µM; GI50 (NCI-H460): 51.3 µM; GI50 (A549): 26.3 µM; GI50 (DMS-273): 19.1 µM; GI50 (DMS-114): 0.01 µM; GI50 (LOX IMVI): 10.7 µM; GI50 (OVCAR-3): 38.9 µM; GI50 (OVCAR-4): 60.3 µM; GI50 (OVCAR-5): 38.9 µM; GI50 (OVCAR-8): 69.2 µM; GI50 (SK-OV-3): 81.3 µM; GI50 [5]: 67.6 µM; GI50 (ACHN): 33.9 µM; GI50 (St-4): 33.1 µM; GI50 [6]: 21.4 µM; GI50 (MKN-7): 0.0525 µM; GI50 (MKN-28): 0.01 µM; GI50 (MKN-45): 43.7 µM; GI50 (MKN-74): 0.191 µM; GI50 (DU-145): > 100 µM; GI50 (PC-3): 29.5 µM; GI50 (HCT-15): 72.4 µM; GI50 (HCT-116): 15.8 µM
